Compound activity (PubChem)
An excerpt weighted towards active compounds, which were near 3.8% of everything screened.
KCNQ1 act: human KCNQ1 channel potentiation or activation; P51787; CHO-K1 KCNQ1, thallium flux FluxOR fluorescence; active compounds read high; B-score at 10 µM; 0.35% of 310,000 active; AID 2648;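 active = fluorescence ratio B-score, a plate-corrected score, at least three library SD, with initial intensity B-score within 5 SD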
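Test system: CHO-K1 cells stably expressing KCNQ1 / Medium: assay buffer / Also added: depolarizing K+/Tl+ stimulus, K2SO4 and Tl2SO4 each 12.5 mM in 5x stock / Incubation: 90 min dye loading and 20 min compound exposure, both at room temperature / Signal: thallium influx via FluxOR fluorescence, kinetic imaging / Evaluation: B score of baseline-normalized fluorescence ratio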
KCNQ1 inh: blocks the human KCNQ1 potassium channel. P51787. CHO-K1 KCNQ1, FluxOR thallium flux fluorescence; active compounds read high. AID 2642. 1.3% of 310,000 active. B-score at 10 µM;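 active = compounds whose thallium flux B-score, printed positive for inhibition, exceeds three library SD while starting fluorescence stays within three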;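 also: channel opened by potassium depolarization with thallium stimulus after 20 min compound exposure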
KCNK3 block: human KCNK3 channel inhibition, primary screen; B-score at 10 µM; AID 602410; CHO-KCNK3 thallium flux, FluxOR fluorescence; active compounds read low; O14649; 0.84% of 340,000 active;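 active = B-score under library mean minus 4 SD, starting fluorescence ratio at most library mean plus 5 SD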;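 also: more negative B-score means stronger inhibition of thallium flux through KCNK3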
Target sequence (O14649 whole entry, looked up): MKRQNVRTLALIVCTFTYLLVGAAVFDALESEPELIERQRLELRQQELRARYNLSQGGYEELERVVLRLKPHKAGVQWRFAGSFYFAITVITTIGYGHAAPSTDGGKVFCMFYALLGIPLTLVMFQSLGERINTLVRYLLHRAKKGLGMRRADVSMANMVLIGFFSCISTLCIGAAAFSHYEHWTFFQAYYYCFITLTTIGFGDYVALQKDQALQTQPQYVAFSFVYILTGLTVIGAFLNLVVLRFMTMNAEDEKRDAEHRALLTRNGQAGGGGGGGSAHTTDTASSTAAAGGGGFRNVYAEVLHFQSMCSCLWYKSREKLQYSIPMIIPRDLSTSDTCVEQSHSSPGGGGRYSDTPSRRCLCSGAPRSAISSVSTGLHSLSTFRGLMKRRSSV
Kir21 inh: blocks the mouse Kir2.1 inward-rectifier potassium channel; HEK293-Kir2.1, FluxOR thallium flux fluorescence; active compounds read low; AID 1672; B-score at 10 µM; P35561; 0.85% of 310,000 active;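 active = fluorescence ratio B-score at or below minus 3 SD of library scores, with starting-brightness B-score within 2 SD, cut at about -4.2 in these data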;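 also: channel flux triggered by added potassium and thallium sulfate stimulus; B-score of peak minus minimum fluorescence over baseline after thallium stimulus; more negative B-score means stronger Kir2.1 block with less thallium influx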
KCNK9 inh: blocks the human KCNK9 two-pore domain potassium channel; Q9NPC2; HEK293 KCNK9, FluxOR thallium flux fluorescence; active compounds read low; B-score at 10 µM; 1.2% of 310,000 active; AID 488922;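 active = ratio B-score over 3 SD below the library mean, with starting fluorescence within 5 SD of its mean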;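 also: negative B-score means less thallium flux so channel inhibition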
hERG protect: compounds protecting human hERG from proarrhythmic drug block. Q12809. CHO-hERG, FluxOR thallium flux, dofetilide IC70 present. activation (rescue from dofetilide block), less the hit threshold, % at 10 µM. 0.51% of 310,000 active;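 active = activation above the mean of controls blocked by dofetilide plus 5 SD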;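 also: thallium influx through hERG after potassium depolarization seen as dye fluorescence rise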
KCNK9 inh conf: confirmation of human KCNK9 potassium channel inhibitors; shares compounds with KCNK9 inh; HEK293 KCNK9 cells, FluxOR thallium flux fluorescence; inhibition, % at 10 µM; 43% of 4,900 active; AID 492992;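 active = thallium signal inhibited by more than 5 SD of the compound-free buffer control wells, on both duplicate plates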;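 also: 0% = assay buffer control wells without compound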
Kir2-1 spec: tests whether KCNK9 modulators also affect mouse Kir2.1 | shares compounds with KCNK9 inh | Kir2.1 cells, FluxOR thallium flux fluorescence | inhibition, % at 10 µM | 4% of 4,900 active;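 active = thallium signal drop more than 5 SD beyond the mean of the no-compound control wells, seen in both duplicate plates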;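 also: signal is fluorescence rise after thallium addition divided by baseline fluorescence; plate controls were assay buffer only for no effect and full block by chlorpromazine control for full effect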
KCNK9 uninduced: second check of KCNK9 modulator effects in non-induced HEK293 cells; shares compounds with KCNK9 inh; FluxOR thallium flux; inhibition, % at 10 µM; 40% of 4,900 active;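 active = thallium signal drop beyond 5 SD of the untreated control mean, on both duplicate plates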;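 also: plate controls were buffer only IC0 wells for no effect and SID17386958 at its maximal inhibitory level for full effect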
* = called active by the depositor; i = inactive; · = no result given.

SMILES | KCNQ1 act | KCNQ1 inh | KCNK3 block | Kir21 inh | KCNK9 inh | hERG protect | KCNK9 inh conf | Kir2-1 spec | KCNK9 uninduced
Cc1csc2nc(CSc3nc4ccccc4o3)c(Br)n12 | i | i | i | -0.17 | -12* | -3 | i | i | 46%*
Cc1noc(C)c1C(=O)N1CCCC(C(=O)c2ccc(Cl)cc2)C1 (centres undefined) | i | i | i | 0.04 | i | -12 | · | · | ·
CN(Cc1ccccc1F)C(=O)c1ccc(Oc2ccccc2)cc1 | i | i | i | -0.96 | i | -14 | i | i | i
O=C(CSc1ccc(-c2cccnc2)nn1)Nc1ccccc1C(F)(F)F | i | i | i | 0.11 | i | -8 | · | · | ·
O=[N+]([O-])c1ccc(O)c(/C=N/NC(=S)Nc2ccc(Cl)cc2Cl)c1 | i | i | i | 0.68 | i | -8 | i | i | i
CCOc1cc(CNC(C)(C)CO)cc(Br)c1OCc1ccc(Cl)cc1Cl | i | i | i | -9.4* | -8.7* | -28 | 55%* | 53%* | 34%*
Cc1c(C(=O)Nc2ccc3c(c2)OCO3)oc2ccccc12 | i | i | i | 0.84 | -15* | -12 | 62%* | i | 33%*
COc1ccc(C(=O)C[n+]2cc(-c3ccc(OC)cc3)n3c2CCCC3)cc1 | i | i | i | -0.08 | i | -5 | · | · | ·
CCN(C(=O)CSc1ncccc1C(=O)Oc1cccc([N+](=O)[O-])c1)c1cccc(C)c1 | i | i | i | 0.7 | -19* | -8 | 52%* | i | 28%*
O=c1[nH]cnc2c1c(-c1ccccc1)cn2-c1cccc(Cl)c1 | i | i | i | 2 | -13* | -4 | 52%* | i | i
Cc1nn(-c2ccccc2)c(Cl)c1/C=N/Nc1nc2ccccc2n1C | i | i | i | 0.56 | i | -11 | i | i | i
c1ccc(Cn2nnnc2C(c2cccs2)N2CCc3ccccc3C2)cc1 (centres undefined) | i | i | i | -0.34 | -12* | -10 | i | i | 32%*
CCc1nnc(NS(=O)(=O)c2ccc(N/C=C(\C=O)c3nc4cc(Cl)ccc4o3)cc2)s1 | i | i | i | 0 | i | -15 | i | i | i
O=[N+]([O-])c1cc(/C=N/O)ccc1Oc1cccc(Cl)c1 | i | i | i | 0.34 | -10* | -14 | 41%* | i | 25%*
CC1=C(C/C=C(\C)CCC[C@H](C)CCC[C@H](C)CCCC(C)C)C(=O)c2ccccc2C1=O | i | i | · | -1 | i | -5 | · | · | ·
Cc1c(Nc2cc(N3CCOCC3)c3nonc3c2[N+](=O)[O-])c(=O)n(-c2ccccc2)n1C | i | i | · | 1.3 | i | -7 | · | · | ·
COc1ccc(OCC(=O)N2CCN(C(=O)c3ccc(F)cc3)CC2)cc1 | i | i | i | -0.97 | i | -1 | · | · | ·
O=S(=O)(Cc1cc(Sc2ccc(Cl)cc2)nc(-c2ccccc2)n1)c1ccccc1 | i | i | i | 1.6 | -8.5* | -10 | i | i | 32%*
CC(=O)N1CCCC(C(=O)c2ccc3c4c(cccc24)CC3)C1 (centres undefined) | i | i | i | 0.98 | i | -10 | i | i | i
CCOC(=O)C1=C(O)C(=O)N(Cc2ccccc2)CC1 | i | i | i | 0.1 | i | -4 | · | · | ·
Cn1cc(S(=O)(=O)N2CCNCC2)cc1C(N)=O | · | · | i | · | · | · | · | · | ·
CCS(=O)(=O)c1ncc(Cl)c(C(=O)Nc2ccc(S(=O)(=O)N(C)c3ccccc3)cc2)n1 | i | i | i | -3.7 | i | -12 | · | · | ·
O=C(NCc1ccccc1)c1ccc(C(=O)N(C2CCCCC2)C2CCCCC2)cc1 | i | i | i | 0.98 | -8.9* | -3 | i | i | 32%*
CN1c2ccccc2N(C)C1c1ccc2c(c1)OCO2 | i | i | i | 0.98 | i | -11 | · | · | ·
CS(=O)(=O)Nc1ccc(C2=NN(S(=O)(=O)c3ccc(F)cc3)C(c3ccco3)C2)cc1 (centres undefined) | i | i | i | -2 | -10* | -13 | 38%* | i | i
SMILES | KCNQ1 act | KCNQ1 inh | KCNK3 block | Kir21 inh | KCNK9 inh | hERG protect | KCNK9 inh conf | Kir2-1 spec | KCNK9 uninduced
COc1ccc(-c2csc(NC(=O)c3ccccc3Br)c2C(=O)O)cc1 | i | i | i | 1.1 | i | -11 | · | · | ·
CCn1c(SCC(=O)c2cc(C)ccc2C)nc2cc(S(=O)(=O)N3CCOCC3)ccc21 | i | i | i | -2.6 | i | -15 | i | i | i
COc1ccccc1-n1c(SCc2cc(=O)oc3cc(O)ccc23)nc2ccccc2c1=O | i | i | i | -0.15 | -8.3* | -6 | 32%* | i | i
COc1cc(/C=C2/C(=O)NN(c3ccc(C)c(Cl)c3)C2=O)cc([N+](=O)[O-])c1O | i | i | i | 0.94 | i | -17 | · | · | ·
CN(C/C=C/C#CC(C)(C)C)Cc1cccc2ccccc12 | i | i | i | -0.03 | i | -9 | i | i | i
COc1ccc(CCNS(=O)(=O)c2c(C)[nH]c(C)c2C(=O)N2CCCCC2)cc1OC | i | i | i | 0.56 | i | -7 | · | · | ·
O=C(NCc1ccco1)c1ccc2c(c1)N(Cc1ccccc1)C(=O)CS2 | i | i | i | -0.92 | i | -14 | i | i | i
Cc1[nH]n(-c2ccc(Br)cc2)c(=O)c1/C=N/NC(=O)c1ccccc1 | i | i | i | -0.22 | i | -9 | i | i | i
CCc1ccc(CNC(=O)C2CCCN(S(=O)(=O)N3CC(C)CC(C)C3)C2)cc1 (centres undefined) | i | i | i | 0.8 | -8.2* | -7 | 38%* | i | i
Cc1[nH]c(=O)c(C#N)c(C)c1CCC(=O)NCc1ccc(Cl)cc1 | i | i | i | -1.4 | i | -1 | · | · | ·
CCCCSc1nnc(CCNC(=O)OC(C)(C)C)o1 | i | i | i | 0.35 | i | -2 | · | · | ·
